High-throughput results: PubChem BioAssay, several laboratories
The list is not random: actives were taken first. Their share in the collection is about 2.1%.
NS3 helicase inh – inhibitors of HCV NS3 helicase, primary screen, biochemical, Cy5 molecular beacon fluorescence; Hepatitis C virus NS3 helicase; NS3 helicase DNA unwinding; inhibition, % at 10.9 µM; hit rate 0.56% among 290,000; AID 1800, 2009;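 active means inhibition above the mean of all tested compounds plus 3 SD, set per campaign, cut at about 35% in these data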;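 further: 0% = DMSO wells and 100% = thioflavine S control wells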
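System: NS3 helicase fragment of HCV / Schedule: 1 h at 25 °C / Control set: DMSO alone as 0% and 110 µM thioflavine S as 100% / Reagent: Cy5/quencher beacon DNA duplex and ATP to start / Technique: Cy5 fluorescence / Replication: singlicate / Evaluation: % inhibition of end-to-start signal ratio versus controls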
UBC9 SUMO inh – inhibitors of in vitro SUMOylation cascade, primary screen, biochemical, HTRF, uHTS; inhibition, % at 35 µM; HTRF SUMOylation assay, SAE1/SAE2 + UBC9; hit rate 0.36% among 290,000; in the data active means inhibition above about 50%, passing the limit was not always enough
Target sequence (P63279 whole entry, looked up): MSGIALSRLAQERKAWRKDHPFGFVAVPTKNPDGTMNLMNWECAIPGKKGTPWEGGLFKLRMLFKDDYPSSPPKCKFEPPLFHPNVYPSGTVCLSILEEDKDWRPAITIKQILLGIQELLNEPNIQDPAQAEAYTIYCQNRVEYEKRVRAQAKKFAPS
IMP-1 inhibitor – IMP-1 metallo-beta-lactamase inhibitors, primary screen, biochemical, epi-absorbance readout, Pseudomonas aeruginosa enzyme. purified IMP-1, nitrocefin hydrolysis, epi-absorbance fluorescence. inhibition, % at 5.6 µM. hit rate 0.45% among 290,000;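 active means inhibition above the mean plus 3 SD of all compounds in the same screening run, cut at about 4.5% in these data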;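 further: 0% = IMP-1 with DMSO and 100% = DMSO wells lacking enzyme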
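System: purified IMP-1; amount: IMP-1 0.2 nM before substrate addition; compound: single dose, 5.6 µM; times: 25 °C, 15 min preincubation, 25 min reaction; signal: Epi-absorbance via hydrolysed-nitrocefin quenching of white-plate fluorescence, 480/530 nm, EDTA stop; benchmarks: DMSO with and without IMP-1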
DNA FID counter – compounds displacing fluorescent DNA intercalator, primary screen, artefact control for HCV NS3 helicase inhibitor project, biochemical, FID fluorescence; DNA fluorescent intercalator displacement; inhibition, % at 7.9 µM; hit rate 0.17% among 290,000; AID 1845, 2009; in the data active means inhibition above about 37%;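 further: 0% = vehicle and 100% = reference compound; higher means more ethidium bromide displaced from hairpin DNA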
VIM-2 inh – VIM-2 metallo-beta-lactamase inhibitors, primary screen, biochemical, epi-absorbance readout, Pseudomonas aeruginosa enzyme. inhibition, % at 5.6 µM. hit rate 0.89% among 290,000. purified VIM-2, nitrocefin hydrolysis, epi-absorbance fluorescence;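 active means inhibition above the mean of all tested compounds plus 3 SD, cutoff set per screening run, cut at about 7.5% in these data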;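 further: red hydrolysis product quenches plate fluorescence so inhibitors raise well fluorescence; 0% = enzyme with DMSO and 100% = DMSO without enzyme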
Numbers without * were called inactive.

SMILES	NS3 helicase inh	UBC9 SUMO inh	IMP-1 inhibitor	DNA FID counter	VIM-2 inh
O=C(Nc1ccc(N2C(=O)C3C4C=CC(C4)C3C2=O)cc1)Nc1cccnc1 (stereo not given)	-10	56*	-1	-4	2
Cc1cc(C)c2c(N)c(C(=O)c3ccccc3)oc2n1	1	7	-3	2	-1
CCCOc1ccccc1/C=C1/C(=O)ON=C1C	9	-6	1	1	8.2*
COCC(=O)OCC(=O)N1N=C(c2ccc(Cl)cc2)CC1c1ccco1 (stereo not given)	2	10	-1	-29	9.9*
Cc1ccc(-n2nc3ccc(N)cc3n2)c(C)c1	13	50*	-2	-3	1
CC1CCCCN1CC(O)COCCC12CC3CC(CC(C3)C1)C2 (stereo not given)	-34	2	-1	44*	3
O=C(CN1C(=O)/C(=C/c2ccc(F)cc2)SC1=S)NC1CCS(=O)(=O)C1 (stereo not given)	10	21	11*	-16	1
O=C(N/N=C/c1ccncc1)c1cccc(NC(=O)c2ccc(Cl)cc2)c1	-10	62*	-4	-9	-3
CCN(CC)CCSc1nnc2c3ccccc3n(CCc3ccccc3)c2n1	-18	8	-3	2	11*
O=C(CN(Cc1ccc(Cl)cc1)C(=O)CNS(=O)(=O)c1ccccc1)NCC1CCCO1 (stereo not given)	8	0	-4	-34	-3
CCOC(=O)c1cnc(-n2nc(C)cc2C)nc1NCCc1ccccc1	-5	2	-4	-21	9.6*
CCOc1ccccc1NC(=O)Nc1cccc(S(N)(=O)=O)c1	-18	-6	-2	0	-2
O=C(C1CCN(c2ncnc3c2sc2cccc(F)c23)CC1)N1CCOCC1	3	15	-2	-24	11*
O=C(NC1CCN(S(=O)(=O)c2ccccc2F)CC1)c1cccnc1	-2	5	-2	-10	-2
O=C(O)c1cccc(NC(=O)c2ccc3c(c2)C(=O)N(C2CCCCC2)C3=O)c1	-3	20	-3	-26	-1
O=C(CSc1nnc(COc2ccc(Cl)cc2)o1)NC1CC2CCC1C2 (stereo not given)	-16	6	-1	-28	-1
O=[N+]([O-])c1ccc(N2CCN(CCO)CC2)c2ncccc12	2	68	-4	11	-1
COc1cc(/C=N/NC(N)=O)ccc1OCC(=O)N1C(C)CCCC1C (stereo not given)	2	14	-1	-11	-3
CCC(C)n1c(=O)c2sccc2n2c(CCCC(=O)N3CCC(C(N)=O)CC3)nnc12 (stereo not given)	-3	27	-2	-20	-2
CN(CC(=O)Nc1ccccc1Br)C(=O)CNC(=O)Cc1cccc2ccccc12	-7	-12	-2	-40	-1
c1ccc2c(c1)oc1c(NCCN3CCOCC3)ncnc12	2	11	-4	6	2
CCN(CC)c1ccc(-c2sc(Nc3ccccc3)n[n+]2-c2ccc(F)cc2)cc1	-82	-3	5.0*	-9	3
CCCC(=O)Nc1nnc(SCC(=O)NCc2ccco2)s1	4	6	-4	1	3
Nc1cccc2c1C(=O)N(C(=O)c1cccc(S(=O)(=O)N3CCCCCC3)c1)C2=O	2	19	-1	-5	-2
Cc1cc(OC(C)C(=O)NCc2ccccn2)c2c(C)c(C)c(=O)oc2c1 (stereo not given)	-7	8	-2	-37	2
SMILES	NS3 helicase inh	UBC9 SUMO inh	IMP-1 inhibitor	DNA FID counter	VIM-2 inh
N#Cc1ccc(-c2csc(NC(=O)c3ccc(N4C(=O)CCC4=O)cc3)n2)cc1	1	14	0	-6	1
O=C1C2C(c3ccccc3)C=CC(c3ccccc3)C2C(=O)N1c1cccnc1 (stereo not given)	-8	-2	6.2*	-13	1
CSc1ccc(-c2cc(=O)c3ccccc3o2)cc1	0	54*	-7	-15	1
O=C(NN1C(=O)C2C(c3ccccc3)C=CC(c3ccccc3)C2C1=O)c1ccccc1 (stereo not given)	-30	-8	34*	-14	2
CCCc1cc(=O)oc2cc(OCC(=O)NCCCn3ccnc3)ccc12	23	-6	-1	11	9.0*
O=C(O)C1C2C=CC(C2)C1C(=O)Nc1ccccc1Br (stereo not given)	1	9	32*	-3	0
COc1ccc(CCNC(=S)N2CCC(Cc3ccccc3)CC2)cc1OC	-20	-18	-2	-20	-2
CC(=O)c1ccc2c(c1)C1C=CCC1C(c1ccncc1)N2 (stereo not given)	17	15	-1	-12	-3
COc1ccc(NC(=O)C2CCCN2S(=O)(=O)c2ccc3c(c2)CC(C)N3C(C)=O)cc1OC (stereo not given)	2	1	-4	-30	-2
O=C1CCCN1c1ccc(S(=O)(=O)NCc2ccc(F)cc2)cc1	9	-6	-3	-10	1
CCC(C)NC(=O)c1ccccc1C(=O)NC(C)CC (stereo not given)	9	5	6.1*	1	-1
CCC(C)NC(=O)c1ccc(N2CC3CC(C2)c2cccc(=O)n2C3)c(NC(=O)c2ccc(Br)o2)c1 (stereo not given)	2	14	-2	-42	-2
CNCC[C@H](Oc1cccc2ccccc12)c1cccs1	-83	-7	1	41*	1
COc1ccc(CCNCC(O)COc2ccc(OC)cc2C(C)(C)C)cc1 (stereo not given)	-53	-9	0	43*	0
N=C1S/C(=C\c2ccco2)C(=O)N1c1nccs1	24	94*	-5	-10	-3
CN(C)CCn1c2ccccc2c2nc3ccc([N+](=O)[O-])cc3cc21	36	35	-1	48*	0
Nc1ccc(O)c2c1C(=O)c1ccccc1C2=O	17	-34	-1	-5	4
CC(C)(C)NC(=S)N1CCC(C(=O)c2ccc(Cl)cc2)CC1	1	3	-3	-2	-1
Cc1ncoc1C(=O)NC1CCCc2c1cnn2-c1ccc(C(C)(C)C)cc1 (stereo not given)	-3	0	-2	-35	-3
O=C(N/N=C/c1ccccc1)c1ccc(CN2C(=O)c3cccc4cccc2c34)cc1	-13	50*	-2	-18	-1
O=C(CCN1C(=O)/C(=C/c2ccccc2Cl)SC1=S)NN1CCOCC1	3	8	4.5*	-10	4
CCc1nc(Nc2ccccc2)c2oc3ccccc3c2n1	-13	25	-2	-13	1
Cc1csc(NC(=O)CSc2nc3ccccc3s2)n1	-5	31	4.6*	-9	-1
O=C(Cc1ccc(Br)cc1)NCCc1ccc(F)cc1	-6	-4	2	-15	2
C/C(CCC(=O)OC[C@H]1O[C@H](C#Cc2ccccc2)C=C[C@@H]1Oc1ccc(C)cc1)=N\O[C@@H](C)CN1CCCCc2nc(C)c(C)cc21	-14	-15	-2	-27	-4
Cc1ccc(C(=O)Nc2sc3c(c2C(=O)NCc2ccco2)CCCC3)cc1	4	73*	-1	-2	0
NNc1ncnc2scc(-c3ccc(Cl)cc3)c12	-11	9	-4	-6	-1
COc1cc(/C=C2\SC(=S)N(CCC(=O)NC3CCCC3)C2=O)cc(OC)c1OC	11	6	-2	-30	-2
Nc1nonc1C(=O)NCCNCc1cc(Br)ccc1OCc1ccccc1F	-84	5	2	40*	1
